Assay results published in article PMC3920952 (Cell Death & Disease, 2013).

Key:
[1] = system: Jurkat cells; test: Cell death by propidium iodide staining and flow cytometry; format: cell-based; conditions: 15 μM, 18 h, 0.5% FBS; mean of three independent experiments
Procedure, shortened: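 Cells seeded at 4×10^5/ml in medium with 0.5% FBS and exposed for 18 h to TAT-fused truncated test peptides (15 μM) or TAT alone. Cells were washed in PBS and resuspended in PI solution (50 μg/ml PI, 0.1% sodium citrate, 0.1% Triton X-100). Flow cytometry gave the sub-G1 fraction. Mean ± S.D. of three independent experiments; two-tailed Student's t-test versus TAT.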

[2] = system: Jurkat cells; test: ATP-based cell viability assay
Procedure, shortened: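 Jurkat cells (RPMI, 10% FBS, 1.5 mmol/l L-glutamine) seeded in half-surface 96-well plates. Treated overnight/18 h with test peptide, TAT-only peptide or vehicle under low serum (0.5–5% FBS). Single-concentration runs used 15 μM. ATP measured by CellTiter-Glo luminescence and expressed as % of vehicle-treated control. Single-concentration values are mean ± S.D. of four independent experiments.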

[3] = system: K562 cells; test: Trypan blue exclusion assay; format: cell-based; conditions: 20 μM, 15-min treatment
Procedure, shortened: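 K562 cells were exposed to 20 μM test peptide or TAT in medium with 0.5% FBS, either over a time course (minutes) or for 18 h. Cells in suspension were mixed 1:1 with 0.4% Trypan blue. Viable (dye-negative) cells were counted on an automated cell counter. Values are mean ± S.D.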

[4] = Particle size by dynamic light scattering; format: physicochemical; conditions: PBS pH 7.4, 25 °C
Procedure, shortened: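 Test peptide at 60 μM in PBS, pH 7.4, at 25 °C was filtered and degassed, then scanned in a 1-mm path quartz cuvette. 90° light scattering was recorded for 3 min. Particle radius was derived by CONTIN analysis of the DLS data.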

[5] = system: Jurkat cells; test: Trypan blue exclusion assay; format: cell-based
Procedure, shortened: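 Jurkat cells cultured in 96-well plates and treated with TAT or test peptide overnight (10–15 μM range). In the caspase-inhibitor arm, cells were preincubated 30 min with zVAD-fmk or vehicle, then treated 17 h (TAT 10 μM). Suspended cells were mixed 1:1 with 0.4% Trypan blue, and viable cells were counted on a TC10 automated counter.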

[6] = Tolerability in xenograft-bearing mice; format: in vivo, nu/nu mice; conditions: mice treated for 18 days, 2.0 and 8.0 mg/kg daily i.p.
Procedure, shortened: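 HCT116 cells (1×10^6) injected s.c. into the right flank of 7–8-week-old female nu/nu mice. After 1 week, mice were randomized into four groups of eight. Groups received daily i.p. test peptide (2.0 or 8.0 mg/kg) or TAT (1.3 or 5.3 mg/kg) for 18 days. Body weight was monitored. Liver, brain, heart, lung and spleen sections were assessed by H&E staining.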

CTADMS [killerFLIP-C]
cell death (PI staining) [1]: 14.6%

FALFCTSW [scrambled killerFLIP-E]
relative ATP levels compared with vehicle-treated cells ([2]; 18 h, comparison with scrambled variant (Figure 4c), concentration not given): 12.7%

YGRKKRRQRRR [TAT, reference compound]
Trypan blue-negative cells [3]: 83%
self-assembly into micelles in aqueous solution (DLS) [4]: does not
cells excluding Trypan blue ([5]; 10 μM TAT, 17 h, no zVAD-fmk): 78%
cell death (Trypan blue exclusion) ([5]; 10 μM, 17 h): did not induce cell death
Trypan blue-negative cells ([5]; 20 μM, 15-min treatment): 75.2%

YGRKKRRQRRRREADFFWSLCTADMS [killerFLIP]
tolerability [6]: generally well tolerated
effect on cell viability (relative ATP levels) ([2]; overnight treatment, various concentrations, low serum (0.5–5% FBS)): concentration-dependent decrease in cell viability
cell death, share of Jurkat cells (Trypan blue exclusion) ([5]; 10–15 μM, overnight): ~50%

B1: HGS-ETR2: agonistic anti-TRAIL-R2 antibody used as a positive control for apoptotic cell death (antibody, chains of the INN, looked up, V domains shown)
VH: EVQLVQSGGGVERPGGSLRLSCAASGFTFDDYGMSWVRQAPGKGLEWVSGINWNGGSTGYADSVKGRVTISRDNAKNSLYLQMNSLRAEDTAVYYCAKILGAGRGWYFDLWGKGTTVTVSS
VL: SSELTQDPAVSVALGQTVRITCQGDSLRSYYASWYQQKPGQAPVLVIYGKNNRPSGIPDRFSGSSSGNTASLTITGAQAEDEADYYCNSRDSSGNHVVFGGGTKLTVL
Trypan blue-negative cells ([5]; HGS-ETR2 1 μg/ml, 17 h, after 30 min pre-treatment with 20 μM zVAD-fmk): 70%
Trypan blue-negative cells ([5]; HGS-ETR2 1 μg/ml, 17 h, no zVAD-fmk): 11%
